# Source: ChEMBL document CHEMBL1240522, “Effect of goniothalamin on the development of Ehrlich solid tumor in mice” (Bioorg Med Chem, 2010)
# The source made the active and inactive calls. The calls are words filed in the database; no cut-off is given here.
# How the values were obtained:
# Mus musculus [1] = assay: Antiinflammatory activity in BALB/C mouse assessed as inhibition of carrageenan-induced paw edema at 20 mg/kg, ip administered 30 mins before carrageenan challenge measured before 48 hrs by plethysmometer; type: functional, organism-based; parameters: dose 20 mg/kg
# Outline: (§1)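 Balb/C mice, n = 8/group. Right hind paw basal volume measured by plethysmometer. Single ip dose in 0.9% saline vehicle, then carrageenan 2.5% injected intraplantar into the right hind footpad 30 min later. Edema taken as measured minus basal volume at 1.5, 3.0, 4.5, 6.0, 24, 48 and 72 h. Expressed as % inhibition vs vehicle ± standard deviation; ANOVA.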
# [2] = Antitumor activity against mouse EAC cells xenografted in BALB/C mouse assessed as reduction of tumor weight at 100 mg/kg, ip administered every 3 days measured on day 15 relative to control; type: functional; conditions: Ehrlich, route intraperitoneal
# Outline: (§2)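 Ehrlich footpad tumour model in Balb/C mice (n = 8/group, 2.5 × 10^6 cells) with ip dosing every third day from day 3 in 0.9% saline. Mice sacrificed on day 15 and both hind paws weighed. Relative tumour weight = (tumour paw − healthy paw weight)/body weight. Reported as % inhibition vs vehicle ± SD; ANOVA.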
# UACC-62 = assay: Cytotoxicity against human UACC62 cells after 48 hrs by sulforhodamine B assay; type: functional; conditions: UACC-62, 48 h
# Outline: (§3)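 Cells grown in RPMI 1640 with 5% FBS at 37 °C, 5% CO2, with penicillin/streptomycin. Treated for 48 h with compound in DMSO/RPMI at […]. Fixed with 50% trichloroacetic acid, protein stained with sulforhodamine B and read at 540 nm. TGI (total growth inhibition) obtained by non-linear regression of the concentration–response curves.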
# MCF7 = assay: Cytotoxicity against human MCF7 cells after 48 hrs by sulforhodamine B assay; type: functional; conditions: MCF7, 48 h; outline: as §3
# [3] = Cytotoxicity against human NCI-ADR-RES cells after 48 hrs by sulforhodamine B assay; type: functional; outline: as §3
# 786-0 = assay: Cytotoxicity against human 786-0 cells after 48 hrs by sulforhodamine B assay; type: functional; conditions: 786-0, 48 h; outline: as §3
# NCI-H460 = assay: Cytotoxicity against human NCI-H460 cells after 48 hrs by sulforhodamine B assay; type: functional; conditions: NCI-H460, 48 h; outline: as §3
# [4] = Cytotoxicity against human PCO3 cells after 48 hrs by sulforhodamine B assay; type: functional; conditions: PCO3, 48 h; outline: as §3
# OVCAR-3 = assay: Cytotoxicity against human OVCAR-3 cells after 48 hrs by sulforhodamine B assay; type: functional; conditions: OVCAR-3, 48 h; outline: as §3
# HT-29 = assay: Cytotoxicity against human HT-29 cells after 48 hrs by sulforhodamine B assay; type: functional; conditions: HT-29, 48 h; outline: as §3
# U-251 = assay: Cytotoxicity against human U251 cells after 48 hrs by sulforhodamine B assay; type: functional; conditions: U-251, 48 h; outline: as §3
# Mus musculus [5] = assay: Acute toxicity in BALB/C mouse assessed as mortality at up to 300 mg/kg, ip after 4 hrs; type: organism-based; parameters: dose 300 mg/kg, route intraperitoneal; conditions: in vivo
# Outline: (§4)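 Balb/C mice (20–35 g) dosed intraperitoneally at 50, 100 and 300 mg/kg. Observed for 4 h, then daily for 14 days, for body weight loss, locomotion, behaviour (agitation, lethargy), respiration, salivation, tearing eyes, cyanosis and mortality.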
# Mus musculus [6] = assay: Acute toxicity in BALB/C mouse assessed as mortality at up to 300 mg/kg, ip after 15 days; type: organism-based; parameters: dose 300 mg/kg, route intraperitoneal; conditions: in vivo, 360 h; outline: as §4
# [7] = Antitumor activity against mouse EAC cells xenografted in BALB/C mouse assessed as inhibition of tumor growth at 30 mg/kg, ip administered every 3 days measured on day 7 relative to control; type: functional; conditions: Ehrlich, route intraperitoneal
# Outline: (§5)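 Ehrlich cells kept as ascites by weekly ip passage of 5 × 10^5 cells in mice. Balb/C mice (n = 8/group) inoculated with 2.5 × 10^6 cells into the right hind footpad. Dosed ip every third day from day 3, vehicle 0.9% saline. Tumour volume taken as plethysmometer paw volume minus basal, every third day to day 15. Reported as % inhibition vs vehicle ± SD; ANOVA.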
# [8] = Antitumor activity against mouse EAC cells xenografted in BALB/C mouse assessed as inhibition of tumor growth at 100 mg/kg, ip administered every 3 days measured on day 7 relative to control; type: functional; conditions: Ehrlich, route intraperitoneal; outline: as §5
# [9] = Antitumor activity against mouse EAC cells xenografted in BALB/C mouse assessed as inhibition of tumor growth at 300 mg/kg, ip administered every 3 days measured on day 7 relative to control; type: functional; conditions: Ehrlich, route intraperitoneal; outline: as §5
# [10] = Antitumor activity against mouse EAC cells xenografted in BALB/C mouse assessed as inhibition of tumor growth at 30 mg/kg, ip administered every 3 days measured on day 15 relative to control; type: functional; conditions: Ehrlich, route intraperitoneal; outline: as §5
# [11] = Antitumor activity against mouse EAC cells xenografted in BALB/C mouse assessed as inhibition of tumor growth at 100 mg/kg, ip administered every 3 days measured on day 15 relative to control; type: functional; conditions: Ehrlich, route intraperitoneal; outline: as §5
# [12] = Antitumor activity against mouse EAC cells xenografted in BALB/C mouse assessed as inhibition of tumor growth at 300 mg/kg, ip administered every 3 days measured on day 15 relative to control; type: functional; conditions: Ehrlich, route intraperitoneal; outline: as §5
# [13] = Antitumor activity against mouse EAC cells xenografted in BALB/C mouse assessed as reduction of tumor weight at 300 mg/kg, ip administered every 3 days measured on day 15 relative to control; type: functional; conditions: Ehrlich, route intraperitoneal; outline: as §2
# [14] = Antitumor activity against mouse EAC cells xenografted in BALB/C mouse assessed as reduction of tumor weight at 30 mg/kg, ip administered every 3 days measured on day 15 relative to control; type: functional; conditions: Ehrlich, route intraperitoneal; outline: as §2
# Mus musculus [15] = assay: Acute toxicity in BALB/C mouse assessed as reduction of body weight at up to 300 mg/kg, ip after 15 days; type: organism-based; parameters: dose 300 mg/kg, route intraperitoneal; conditions: in vivo, 360 h; outline: as §4
# Mus musculus [16] = assay: Antiinflammatory activity in BALB/C mouse assessed as inhibition of carrageenan-induced paw edema at 30 mg/kg, ip administered 30 mins before carrageenan challenge measured before 6 hrs by plethysmometer; type: functional, organism-based; parameters: dose 30 mg/kg; outline: as §1
# Mus musculus [17] = assay: Antiinflammatory activity in BALB/C mouse assessed as inhibition of carrageenan-induced paw edema at 100 mg/kg, ip administered 30 mins before carrageenan challenge measured after 3 to 4.5 hrs by plethysmometer; type: functional, organism-based; parameters: dose 100 mg/kg; outline: as §1
# Mus musculus [18] = assay: Antiinflammatory activity in BALB/C mouse assessed as inhibition of carrageenan-induced paw edema at 300 mg/kg, ip administered 30 mins before carrageenan challenge measured after 48 to 72 hrs by plethysmometer; type: functional, organism-based; parameters: dose 300 mg/kg; outline: as §1
# Mus musculus [19] = assay: Antiinflammatory activity in BALB/C mouse assessed as inhibition of carrageenan-induced paw edema at 100 mg/kg, ip administered 30 mins before carrageenan challenge measured before 6 hrs by plethysmometer; type: functional, organism-based; parameters: dose 100 mg/kg; outline: as §1
# Mus musculus [20] = assay: Antiinflammatory activity in BALB/C mouse assessed as inhibition of carrageenan-induced paw edema at 100 mg/kg, ip administered 30 mins before carrageenan challenge measured before 24 hrs by plethysmometer; type: functional, organism-based; parameters: dose 100 mg/kg; outline: as §1
# Mus musculus [21] = assay: Antiinflammatory activity in BALB/C mouse assessed as inhibition of carrageenan-induced paw edema at 100 mg/kg, ip administered 30 mins before carrageenan challenge measured before 72 hrs by plethysmometer; type: functional, organism-based; parameters: dose 100 mg/kg; outline: as §1
# Mus musculus [22] = assay: Antiinflammatory activity in BALB/C mouse assessed as inhibition of carrageenan-induced paw edema at 30 mg/kg, ip administered 30 mins before carrageenan challenge measured before 48 hrs by plethysmometer; type: functional, organism-based; parameters: dose 30 mg/kg; outline: as §1
# [23] = Antitumor activity against mouse EAC cells xenografted in BALB/C mouse assessed as inhibition of increase in tumor volume at 3 mg/kg, ip administered every 3 days measured on day 7 relative to control; type: functional; conditions: Ehrlich, route intraperitoneal; outline: as §5
# [24] = Antitumor activity against mouse EAC cells xenografted in BALB/C mouse assessed as inhibition of increase in tumor volume at 3 mg/kg, ip administered every 3 days measured on day 15 relative to control; type: functional; conditions: Ehrlich, route intraperitoneal; outline: as §5
# [25] = Antitumor activity against mouse EAC cells xenografted in BALB/C mouse assessed as reduction of tumor weight at 3 mg/kg, ip administered every 3 days measured on day 15 relative to control; type: functional; conditions: Ehrlich, route intraperitoneal; outline: as §2
# Mus musculus [26] = assay: Acute toxicity in BALB/C mouse assessed as reduction of body weight at up to 3 mg/kg, ip after 15 days; type: organism-based; parameters: dose 3 mg/kg, route intraperitoneal; conditions: in vivo, 360 h
# Outline: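 Balb/C mice (n = 8/group) carrying Ehrlich footpad tumours, given ip doses every third day from day 3 (four treatments), vehicle 0.9% saline. Animals weighed and watched for toxicity throughout; body-weight loss recorded at the end of the experiment, day 15.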
# Mus musculus [27] = assay: Antiinflammatory activity in BALB/C mouse assessed as inhibition of carrageenan-induced paw edema at 5 mg/kg, ip administered 30 mins before carrageenan challenge measured before 24 hrs by plethysmometer; type: functional, organism-based; parameters: dose 5 mg/kg; outline: as §1
# Mus musculus [28] = assay: Antiinflammatory activity in ip dosed BALB/C mouse assessed as inhibition of carrageenan-induced paw edema administered 30 mins before carrageenan challenge measured after 24 hrs by plethysmometer; type: functional, organism-based; outline: as §1
smiles,measurement,setting,value
CN1C(C(=O)Nc2ccccn2)=C(O)c2ccccc2S1(=O)=O,inhibition,Mus musculus [1],Active
O=C1C=CCC(/C=C/c2ccccc2)O1 (racemic),inhibition in vivo at 100 mg/kg,[2],31.6%
same,TGI,UACC-62,23.2 µM
same,TGI,MCF7,22.7 µM
same,TGI,[3],6.38 µM
same,TGI,786-0,22.4 µM
same,TGI,NCI-H460,36.4 µM
same,TGI,[4],18.2 µM
same,TGI,OVCAR-3,18.8 µM
same,TGI,HT-29,29.2 µM
same,TGI,U-251,18.2 µM
same,Activity,Mus musculus [5],Non-toxic
same,Activity,Mus musculus [6],Non-toxic
same,inhibition in vivo at 30 mg/kg,[7],50%
same,inhibition in vivo at 100 mg/kg,[8],41.7%
same,inhibition in vivo at 300 mg/kg,[9],35.7%
same,inhibition in vivo at 30 mg/kg,[10],48.5%
same,inhibition in vivo at 100 mg/kg,[11],40.9%
same,inhibition in vivo at 300 mg/kg,[12],66.7%
same,inhibition in vivo at 300 mg/kg,[13],41.8%
same,inhibition in vivo at 30 mg/kg,[14],36.7%
same,Activity,Mus musculus [15],Non-toxic
same,inhibition,Mus musculus [16],inactive
same,inhibition,Mus musculus [17],Active
same,inhibition,Mus musculus [18],Active
same,inhibition,Mus musculus [19],inactive
same,inhibition,Mus musculus [20],Active
same,inhibition,Mus musculus [21],Active
same,inhibition,Mus musculus [22],Active
same,inhibition,Mus musculus [1],Active
COc1cccc2c1C(=O)c1c(O)c3c(c(O)c1C2=O)C[C@@](O)(C(=O)CO)C[C@@H]3O[C@H]1C[C@H](N)[C@H](O)[C@H](C)O1 [DOXORUBICIN],TGI,UACC-62,0.32 µM
same,TGI,MCF7,11 µM
same,TGI,[3],2.83 µM
same,TGI,786-0,7.86 µM
same,TGI,NCI-H460,2.37 µM
same,TGI,[4],4.03 µM
same,TGI,OVCAR-3,10.2 µM
same,TGI,HT-29,16.4 µM
same,TGI,U-251,1.42 µM
same,inhibition in vivo at 3 mg/kg,[23],42.7%
same,inhibition in vivo at 3 mg/kg,[24],34.7%
same,inhibition in vivo at 3 mg/kg,[25],28%
same,Activity,Mus musculus [26],2.5 g
same,inhibition,Mus musculus [27],Active
same,inhibition,Mus musculus [28],Dose-dependent effect
